The source made the active and inactive calls. The calls are words filed in the database; no cut-off is given here.
What was measured:
[1] = Induction of glucose consumption in mouse C2C12 cells at 10 uM measured after 12 hrs by glucose oxidase method (reference value: 100 %); assay type: functional
In short: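 Differentiated C2C12 myotubes were switched to DMEM containing 2.75 g/L glucose and treated for 12 h at 37 °C, with cell-free blank wells as reference. Glucose left in the medium was measured by the GOD-POD method at 570 nm. Consumption was derived by subtraction and expressed as percentage of the DMSO group.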

[2] = Inhibition of bovine heart mitochondrial complex 1 at 10 uM measured every minute for 2 hrs by microplate reader based assay; assay type: tissue-based, Bos taurus; conditions: cattle
In short: (§1)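 Bovine heart mitochondria in detergent were captured on a complex I antibody-coated plate for 2 h at room temperature. Phospholipids were added, then complex I solution with compound, rotenone control or DMSO. NADH oxidation was followed as the fall in A340, read every minute for at least 2 h at 30 °C.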

Mus musculus [3] = assay: Hypoglycemic activity in 6 hrs fasted normal lean C57BL/6 mouse assessed as reduction in blood glucose level at 100 mg/kg, ig pretreated for 2 hrs followed by glucose challenge and measured up to 90 mins post glucose challenge starting from 120 mins prior to […] by IPGTT; assay type: functional, organism-based; conditions: time 210.0 min
In short: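 C57BL/6 mice (male, 8-10 weeks, n=6 per group) fasted 6 h, then given compound or vehicle intragastrically. Two hours later, 20% glucose was injected i.p. at 2 g/kg. Tail-vein glucose read by glucometer at -120, 0, 20, 40, 60 and 90 min, and net AUC calculated. Doses were 25, 50 and 100 mg/kg.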

C2C12 = assay: Activation of AMPK in mouse C2C12 cells assessed as increase in AMPK phosphorylation at Thr172 residue at 10 uM measured after 2 hrs by Western blot analysis; assay type: cell-based; conditions: filed as activator
In short: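 C2C12 myoblasts differentiated in DMEM with 2% horse serum for 5-7 days until myotubes formed. Treated for 2 h, either at 10 μM or across a concentration range, or at 10 μM over a time course. RIPA lysates (~30 µg protein) blotted for p-AMPK/AMPK and p-ACC/ACC, detected by ECL. The p-AMPK/AMPK ratio is expressed as fold of the DMSO vehicle.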

[4] = Inhibition of bovine heart mitochondrial complex 1 at 5 to 20 uM measured every minute for 2 hrs by microplate reader based assay; assay type: tissue-based, Bos taurus; conditions: cattle, dose 5-20 µM; in short: as §1
[5] = Metabolic stability in human liver microsomes assessed as half life preincubated for 5 mins followed by NADPH addition and measured up to 45 mins by LC/MS analysis; assay type: ADME, Microsome; conditions: time 50 min
In short: (§2)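 Compound was preincubated with mouse (ICR/CD-1) or human liver microsomes in potassium phosphate buffer at 37 °C for 5 min, then NADPH was added to start the reaction. Samples were quenched with acetonitrile containing tolbutamide internal standard at 0, 5, 15, 30 and 45 min. Parent compound measured by LC/MS; ketanserin served as control.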

[6] = Metabolic stability in ICR/CD-1 mouse liver microsomes assessed as half life preincubated for 5 mins followed by NADPH addition and measured up to 45 mins by LC/MS analysis; assay type: ADME, Microsome; conditions: time 50 min; in short: as §2
[7] = Metabolic stability in ICR/CD-1 mouse liver microsomes assessed as intrinsic clearance preincubated for 5 mins followed by NADPH addition and measured up to 45 mins by LC/MS analysis; assay type: ADME, Microsome; conditions: time 50 min, read-out: CLH
In short: (§3)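 Compound and liver microsomes in preheated potassium phosphate buffer, held at 37 °C for 5 min. Reaction started with NADPH and stopped at 0, 5, 15, 30 and 45 min with acetonitrile containing tolbutamide internal standard. Samples centrifuged at 6000 rpm for 15 min, supernatant analysed by LC/MS. Ketanserin run as assay control. Performed by a contract lab.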

[8] = Metabolic stability in human liver microsomes assessed as intrinsic clearance preincubated for 5 mins followed by NADPH addition and measured up to 45 mins by LC/MS analysis; assay type: ADME, Microsome; conditions: time 50 min, read-out: CLH; in short: as §3
[9] = Metabolic stability in human liver microsomes assessed as compound remaining preincubated for 5 mins followed by NADPH addition and measured up to 45 mins by LC/MS analysis; assay type: ADME, Microsome; conditions: time 50 min, read-out: Stabilty; in short: as §2
[10] = Metabolic stability in ICR/CD-1 mouse liver microsomes assessed as compound remaining preincubated for 5 mins followed by NADPH addition and measured up to 45 mins by LC/MS analysis; assay type: ADME, Microsome; conditions: time 50 min, read-out: Stabilty; in short: as §2
[11] = Inhibition of mitochondrial complex 1 in human HepG2 cells assessed as increase in AMP/ATP ratio at 0.5 uM; assay type: cell-based; conditions: hepg2, 0.5 µM
In short: (§4)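 HepG2 cells treated with 10 μM or 0.5 μM compound, or DMSO. Cellular ADP:ATP and AMP:ATP ratios were measured. Three replicates, given as mean ± SD and compared by Student's t test.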

[12] = Inhibition of mitochondrial complex 1 in human HepG2 cells assessed as increase in ADP/ATP ratio at 0.5 uM; assay type: cell-based; conditions: hepg2, 0.5 µM; in short: as §4
A549 = assay: Activation of AMPK in human A549 cells harboring mutant LKB1; assay type: cell-based; conditions: filed as activator
Mus musculus [13] = assay: Hypoglycemic activity in 6 hrs fasted normal lean C57BL/6 mouse assessed as improved glucose tolerance at 10 mg/kg, ig pretreated for 2 hrs followed by glucose challenge and measured up to 90 mins post glucose challenge starting from 120 mins prior to compound treatment by IPGTT; assay type: functional, organism-based; conditions: time 210.0 min
Mus musculus [14] = assay: Activation of AMPK in normal lean C57BL/6 mouse assessed as increase in phosphorylated ACC level in skeletal muscle at 100 mg/kg, ig administered for 4 weeks by Western blot analysis; assay type: functional, organism-based; conditions: Skeletal muscle tissue
In short: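 Male C57BL/6 mice, 9 weeks old, dosed intragastrically once daily for 4 weeks alongside vehicle controls. Heart and skeletal muscle were homogenized in RIPA buffer with protease/phosphatase inhibitors and centrifuged at 10,600 g for 20 min. About 30 µg protein was blotted for p-AMPK and p-ACC and detected by ECL.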

Row | Compound | Activity [1] | other results
1 | COC(=O)c1ccc(COc2ccc(NC(=O)C(C)(C)Oc3ccc(Cl)cc3)cc2)cc1 | 124.7% | 
2 | O=C(COc1ccc(C(=O)c2ccccc2)cc1)NC1CCN(Cc2ccccc2)CC1 | 132.4% | inhibition (INH) [2]: Active; Activity (Mus musculus [3]): Active; Activity (C2C12): Active
3 | CC(C)(Oc1ccc(Cl)cc1)C(=O)Nc1ccc(OCc2ccc(S(C)(=O)=O)cc2)cc1 | 144.4% | Activity (C2C12): Active
4 | CC(C)(Oc1ccc(Cl)cc1)C(=O)N1CCC(NC(=O)Nc2ccc([N+](=O)[O-])cc2)CC1 | 115.4% | 
5 | CC(C)(Oc1ccc(Cl)cc1)C(=O)N1CCC(NC(=O)Nc2ccc(C(=O)O)cc2)CC1 | 117.7% | 
6 | COc1ccc(NC(=O)NC2CCN(C(=O)C(C)(C)Oc3ccc(Cl)cc3)CC2)cc1 | 134.4% | 
7 | CC(C)(Oc1ccc(Cl)cc1)C(=O)N1CCC(NC(=O)Nc2ccc(F)cc2)CC1 | 119.3% | Activity (C2C12): Active
8 | CC(C)(Oc1ccc(Cl)cc1)C(=O)N1CCC(NC(=O)Nc2ccc(C(F)(F)F)cc2)CC1 | 137.2% | Activity (C2C12): Active; inhibition (INH) [4]: Not Active
9 | CC(C)(Oc1ccc(Cl)cc1)C(=O)Nc1ccc(OCc2ccc(C(=O)O)cc2)cc1 | 116.5% | 
10 | CC(C)(Oc1ccc(Cl)cc1)C(=O)N1CCC(NC(=O)Nc2ccc(Br)cc2)CC1 | 127.3% | 
11 | CC(C)(Oc1ccc(Cl)cc1)C(=O)N1CCC(NC(=O)Nc2ccccc2)CC1 | 118% | 
12 | CC(C)(Oc1ccc(Cl)cc1)C(=O)N1CCC(NC(=O)Nc2ccc(Cl)cc2)CC1 | 104.1% | Activity (C2C12): Active
13 | Cc1ccc(COc2ccc(NC(=O)C(C)(C)Oc3ccc(Cl)cc3)cc2)cc1 | 102.2% | 
14 | CC(C)(Oc1ccc(Cl)cc1)C(=O)N1CCC(NC(=O)Nc2ccc(C#N)cc2)CC1 | 116.2% | 
15 | O=C(c1ccc(F)cc1)C1CCN(CCn2c(=O)[nH]c3ccccc3c2=O)CC1 [KETANSERIN] |  | half-life [5]: 25 min; half-life [6]: 21 min; CLint scaled [7]: 258 mL/min/kg; CLint scaled [8]: 71 mL/min/kg
16 | CC(C)(Oc1ccc(Cl)cc1)C(=O)Nc1ccc(OCc2ccc(C(F)(F)F)cc2)cc1 | 156.1% | half-life [5]: > 120 min; remaining at 0.75 h [9]: 93%; half-life [6]: > 120 min; remaining at 0.75 h [10]: 91%; inhibition (INH) [4]: Active
17 | COc1ccc(COc2ccc(NC(=O)C(C)(C)Oc3ccc(Cl)cc3)cc2)cc1 | 134.7% | 
18 | CC(C)(Oc1ccc(Cl)cc1)C(=O)N1CCC(NC(=O)Nc2ccc(F)c(Cl)c2)CC1 | 116.7% | 
19 | CC(C)(Oc1ccc(Cl)cc1)C(=O)Nc1ccc(OCc2ccc(F)cc2)cc1 | 107.6% | 
20 | COc1ccc(C(=O)C2CCN(C(=O)c3ccc(C(=O)NC4CCN(Cc5ccc(C#N)cc5)CC4)cn3)CC2)cc1 |  | inhibition (INH) [11]: Active; inhibition (INH) [12]: Active
21 | CC(C)(Oc1ccc(Cl)cc1)C(=O)Nc1ccc(OCc2ccc(Cl)cc2)cc1 | 129% | Activity (C2C12): Active
22 | O[C@@H]1CO[C@H]2[C@@H]1OC[C@H]2Oc1nc2nc(-c3ccc(-c4ccccc4)cc3)c(Cl)cc2[nH]1 |  | Activity (A549): Active; Activity (Mus musculus [13]): Active; Activity (C2C12): Active; Activity (Mus musculus [14]): Active
23 | CCOC(=O)c1ccc(NC(=O)NC2CCN(C(=O)C(C)(C)Oc3ccc(Cl)cc3)CC2)cc1 | 126.1% | 
24 | CC(C)(Oc1ccc(Cl)cc1)C(=O)Nc1ccc(OCc2ccc(Br)cc2)cc1 | 112.7% | 
25 | Cc1ccc(NC(=O)NC2CCN(C(=O)C(C)(C)Oc3ccc(Cl)cc3)CC2)cc1 | 93.7% | 
26 | CC(C)(Oc1ccc(Cl)cc1)C(=O)N1CCC(NC(=O)Nc2cccc(C(F)(F)F)c2)CC1 | 91% | 
27 | CC(C)(Oc1ccc(Cl)cc1)C(=O)Nc1ccc(OCc2ccc(C(C)(C)C)cc2)cc1 | 105.3% | 
28 | CC(C)(Oc1ccc(Cl)cc1)C(=O)N1CCC(NC(=O)Nc2ccc(OC(F)(F)F)cc2)CC1 | 104.2% | 
29 | CC(C)(Oc1ccc(Cl)cc1)C(=O)Nc1ccc(OCc2ccc(OC(F)(F)F)cc2)cc1 | 133.4% | 
30 | CC(C)(Oc1ccc(Cl)cc1)C(=O)N1CCC(NC(=O)Nc2ccccc2C(F)(F)F)CC1 | 116.1% | 
